Results of several laboratories.
Protocols differ between the studies behind these lines.
Target: Vascular endothelial growth factor receptor 3 (FLT4, Homo sapiens, UniProt P35916)

Cc1nc(N2CC[C@@H](O)C2)ncc1-c1cc(C(F)(F)F)cc2[nH]ncc12 — remaining binding (cell-free assay, competition with immobilised ligand; 1 µM): 100%
N[C@H]1CCN(c2nccc(-c3cnn4ncccc34)n2)C1 — remaining binding (binding; 1 µM): 92%
O=C(c1ccc(Nc2ncc(Cl)c(-c3cc4ccccc4s3)n2)cc1)N1CCC(N2CCCC2)CC1 — remaining binding (binding, competition with immobilised ligand; 1 µM): 0.7%
CCc1ccccc1C(=O)Nc1n[nH]c2c(C)c(F)c(C3C(C#N)=C(C)N(C)C(C)=C3C#N)cc12 — remaining binding (cell-free assay, competition with immobilised ligand; 1 µM): 85%
COc1ccnn2ncc(-c3ccnc(N(C)C)n3)c12 — remaining binding (binding; 1 µM): 100%
O=C(c1ccc(Nc2nccc(-c3cc4ccccc4s3)n2)cc1)N1CCC(N2CCCC2)CC1 — remaining binding (binding, competition with immobilised ligand; 1 µM): 30%
CCN1CCN(Cc2ccc(C(=O)Nc3ccc(C)c(Oc4ccc5c(c4)CC(=O)N5)c3)cc2C(F)(F)F)CC1 — remaining binding (binding, competition with immobilised ligand; 1 µM): 100%
COc1cnc(Nc2cccc(S(N)(=O)=O)c2)nc1N1CCN(c2ccccc2)C(=O)C1 — remaining binding (binding, competition with immobilised ligand; 1 µM): 100%
CN(C)c1nccc(-c2cnc3ncccn23)n1 — remaining binding (binding; 1 µM): 88%
Cc1nc(C2CCN(C(=O)c3ccc(OC(F)(F)F)cc3N)CC2)c2ncc(N3CCN(C)CC3)cc2n1 — remaining binding (cell-free assay, competition with immobilised ligand; 1 µM): 75%
Cc1cnn2ncc(-c3ccnc(N(C)C)n3)c2c1 — remaining binding (binding; 1 µM): 100%
Nc1c(C(=O)NCc2ccc(C(=O)NCCCC3CCCCC3)cc2)cnn1-c1ccccc1 — remaining binding (cell-free assay, competition with immobilised ligand; 0.1 µM): 100%
CCN(CC)CCCCNc1ncc2cc(-c3cc(OC)cc(OC)c3)c(NC(=O)NC(C)(C)C)nc2n1 — remaining binding (cell-free assay, competition with immobilised ligand; 1 µM): 6%
Cc1cnc(Nc2ccc(C(=O)N3CCC(N4CCCC4)CC3)cc2)nc1-c1cc2ccccc2s1 — remaining binding (binding, competition with immobilised ligand; 1 µM): 0.4%
C[C@@H]1CCN(c2nccc(-c3cnn4ncccc34)n2)C1 — remaining binding (binding; 1 µM): 100%
O=C(NCC1CCOCC1)c1n[nH]cc1NC(=O)c1c(F)cccc1F — remaining binding (binding, competition with immobilised ligand; 1 µM): 95%
C[C@@H]1CN(c2cc(-c3nn(C)c4ccc(OC5(C)CC5)cc34)ncn2)C[C@H](C)O1 — remaining binding (cell-free assay, competition with immobilised ligand; 1 µM): 85%
CN(C)c1nccc(-c2cnn3ncccc23)n1 — remaining binding (binding; 1 µM): 100%
Cc1cc(C)c(-n2ccn3nc(-c4cccnc4)cc23)cc1NC(=O)c1cc(C#N)cc(S(F)(F)(F)(F)F)c1 — remaining binding (cell-free assay, competition with immobilised ligand; 0.1 µM): 77.6%
COc1cnc(Nc2cccc(S(N)(=O)=O)c2)nc1N1CCN(c2ccccc2)CC1 — remaining binding (binding, competition with immobilised ligand; 1 µM): 85%
CNCc1ccccc1-c1csc([C@@H](C)Nc2nc(C)nc3cc(OC)c(OC)cc23)c1 — remaining binding (cell-free assay, competition with immobilised ligand; 1 µM): 83%
FC(F)(F)Oc1cccc(-c2cnc3ccc(-c4ccncc4)nn23)c1 — remaining binding (cell-free assay, competition with immobilised ligand; 5 µM): 84%
